According to ChEMBL document CHEMBL4177642, “Cyclic perylene diimide: Selective ligand for tetraplex DNA binding over double stranded DNA” (Bioorg Med Chem, 2017):
The source made the active and inactive calls. No cut-off for these calls is given here.

Assays:
[1] = tested on: double-stranded DNA oligonucleotide dsOligo (synthetic); assay: Binding affinity to synthetic duplex DNA oligonucleotide dsOligo assessed as change in melting temperature at 1.5 uM in presence of K+ by spectrophotometric analysis
Calf thymus DNA [2] = assay: Binding affinity to calf thymus duplex DNA assessed as change in the intensities of positive band formation at 250 nm up to 10 uM in presence of Na+ by CD spectroscopic method; assay type: ADME, nucleic-acid assay, Bos taurus; details: cattle, 0.25 µM
Quadruplex DNA [3] = assay: Binding affinity to human TA-core of telomeric sequence G-quadruplex DNA assessed as change in enthalpy at 100 uM in presence of Na+ by isothermal titration calorimetric method; assay type: nucleic-acid assay
Outline: (§1)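 ITC at 25 °C: TA-core (10 μM in cell) annealed 95 °C 10 min, cooled 1.0 °C/min to 25 °C, in 50 mM AcOK-AcOH pH 5.5 (K+ lines) or AcONa-AcOH pH 5.5 (Na+ lines). Ligand at 100 μM in same buffer injected repeatedly (1.96 μL each). Solutions degassed 10 min; data fitted to an independent-site model.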

Quadruplex DNA [4] = assay: Binding affinity to human TA-core of telomeric sequence G-quadruplex DNA assessed as stabilization of antiparallel G-quadruplex structure by measuring increase in intensities of positive band at 290 nanometer up to 7.5 uM in presence of K+ by CD spectroscopic method; assay type: nucleic-acid assay
[5] = Binding affinity to 27-mer DNA hairpin (unknown origin) at 100 uM in presence of Na+ by isothermal titration calorimetric method
Quadruplex DNA [6] = assay: Binding affinity to human TA-core of telomeric sequence G-quadruplex DNA assessed as change in melting temperature at 1.5 uM in presence of K+ by spectrophotometric analysis; assay type: nucleic-acid assay
Outline: (§2)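 Melting of 1.5 μM TA-core followed by CD at 288 nm in 50 mM Tris-HCl pH 7.4 with 20 mM KCl or 20 mM NaCl. Run without or with 1.5 μM ligand (1:1 ligand:DNA), heating at 60 °C/h, data every 0.5 °C, 1 cm cell.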

Quadruplex DNA [7] = assay: Binding affinity to human TA-core of telomeric sequence G-quadruplex DNA assessed as change in enthalpy at 100 uM in presence of K+ by isothermal titration calorimetric method; assay type: nucleic-acid assay
Outline: as §1

Quadruplex DNA [8] = assay: Binding affinity to human TA-core of telomeric sequence G-quadruplex DNA assessed as hyperchromic shift at 550 nanometer at 5 uM in presence of 100 mM KCl by UV-vis spectrophotometric analysis relative to control; assay type: nucleic-acid assay
Outline: (§3)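 Absorption spectra at 25 °C of 5.0 μM ligand in 50 mM Tris-HCl pH 7.4, 0.10 M KCl, titrated with TA-core (0–15.7 μM) or CT-DNA (0–323.4 μM; concentration in base pairs).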

Quadruplex DNA [9] = assay: Binding affinity to human TA-core of telomeric sequence G-quadruplex DNA assessed as stabilization of antiparallel structure formation up to 4.5 uM in presence of Na+ by CD spectroscopic method; assay type: nucleic-acid assay
Calf thymus DNA [10] = assay: Binding affinity to calf thymus duplex DNA assessed as hyperchromic shift at 550 nanometer at 5 uM in presence of 100 mM KCl by UV-vis spectrophotometric analysis relative to control; assay type: ADME, nucleic-acid assay, Bos taurus; details: cattle
Outline: as §3

DNA = assay: Binding affinity to Escherichia coli pUC19 duplex DNA assessed as unwinding of supercoiled DNA up to 40 uM after 1 hr in presence of human topoisomerase-1 by agarose gel electrophoresis; assay type: ADME, nucleic-acid assay
Outline: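 pUC19 plasmid (0.025 μg/μL) preincubated 5 min at 37 °C with human Topo I (0.25 units/μL, 0.01% BSA) in 35 mM Tris-HCl pH 8.0, 72 mM KCl, 5 mM MgCl2, 5 mM DTT, 5 mM spermidine. Ligand then added and incubated 1 h at 37 °C. Stopped with SDS, proteinase K digested, phenol/chloroform extracted, run on 1% agarose, GelStar-stained.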

Calf thymus DNA [11] = assay: Binding affinity to calf thymus duplex DNA assessed as red shift at 500 nanometer at 5 uM in presence of 100 mM KCl by UV-vis spectrophotometric analysis; assay type: ADME, nucleic-acid assay, Bos taurus; details: cattle
Outline: as §3

Quadruplex DNA [12] = assay: Binding affinity to human TA-core of telomeric sequence G-quadruplex DNA assessed as stabilization of antiparallel structure formation up to 5 equiv by CD spectroscopic method; assay type: nucleic-acid assay
Quadruplex DNA [13] = assay: Binding affinity to human TA-core of telomeric sequence G-quadruplex DNA assessed as stabilization of antiparallel G-quadruplex structure by measuring increase in intensities of negative band at 240 nanometer up to 7.5 uM in presence of K+ by CD spectroscopic method; assay type: nucleic-acid assay
Calf thymus DNA [14] = assay: Binding affinity to calf thymus duplex DNA assessed as change in the intensities of negative band formation at 280 nm up to 10 uM in presence of Na+ by CD spectroscopic method; assay type: ADME, nucleic-acid assay, Bos taurus; details: cattle, 0.28 µM
Quadruplex DNA [15] = assay: Binding affinity to human TA-core of telomeric sequence G-quadruplex DNA assessed as change in entropy at 100 uM in presence of K+ by isothermal titration calorimetric method; assay type: nucleic-acid assay
Outline: as §1

Calf thymus DNA [16] = assay: Binding affinity to calf thymus duplex DNA assessed as change in the intensities of negative band formation at 280 nm up to 10 uM in presence of K+ by CD spectroscopic method; assay type: ADME, nucleic-acid assay, Bos taurus; details: cattle, 0.28 µM
[17] = Selectivity ratio of binding constant for human TA-core of telomeric sequence G-quadruplex DNA to binding conctant for calf thymus duplex DNA
[18] = tested on: double-stranded DNA oligonucleotide dsOligo (synthetic); assay: Binding affinity to synthetic duplex DNA oligonucleotide dsOligo assessed as increase in melting temperature at 3 to 4.5 uM in presence of K+ by spectrophotometric analysis
Quadruplex DNA [19] = assay: Binding affinity to human TA-core of telomeric sequence G-quadruplex DNA assessed as change in entropy at 100 uM in presence of Na+ by isothermal titration calorimetric method; assay type: nucleic-acid assay
Outline: as §1

Calf thymus DNA [20] = assay: Binding affinity to calf thymus duplex DNA assessed as change in the intensities of positive band formation at 250 nm up to 10 uM by CD spectroscopic method; assay type: ADME, nucleic-acid assay, Bos taurus; details: cattle, 0.25 µM
Quadruplex DNA [21] = assay: Binding affinity to human TA-core of telomeric sequence G-quadruplex DNA assessed as isosbestic point at 5 uM in presence of 100 mM KCl by UV-vis spectrophotometric analysis; assay type: nucleic-acid assay
Outline: as §3

Calf thymus DNA [22] = assay: Binding affinity to calf thymus duplex DNA assessed as change in the intensities of positive band formation at 250 nm up to 10 uM in presence of K+ by CD spectroscopic method; assay type: ADME, nucleic-acid assay, Bos taurus; details: cattle, 0.25 µM
Quadruplex DNA [23] = assay: Binding affinity to human TA-core of telomeric sequence G-quadruplex DNA assessed as hypochromic shift at 500 nanometer at 5 uM in presence of 100 mM KCl by UV-vis spectrophotometric analysis relative to control; assay type: nucleic-acid assay
Outline: as §3

Quadruplex DNA [24] = assay: Binding affinity to human TA-core of telomeric sequence G-quadruplex DNA assessed as red shift at 500 nanometer at 5 uM in presence of 100 mM KCl by UV-vis spectrophotometric analysis; assay type: nucleic-acid assay
Outline: as §3

Calf thymus DNA [25] = assay: Binding affinity to calf thymus duplex DNA assessed as hypochromic shift at 500 nanometer at 5 uM in presence of 100 mM KCl by UV-vis spectrophotometric analysis relative to control; assay type: ADME, nucleic-acid assay, Bos taurus; details: cattle
Outline: as §3

Calf thymus DNA [26] = assay: Binding affinity to calf thymus duplex DNA assessed as change in the intensities of negative band formation at 280 nm up to 10 uM by CD spectroscopic method; assay type: ADME, nucleic-acid assay, Bos taurus; details: cattle, 0.28 µM
[27] = Binding affinity to 27-mer DNA hairpin (unknown origin) at 100 uM in presence of K+ by isothermal titration calorimetric method
Calf thymus DNA [28] = assay: Binding affinity to calf thymus duplex DNA assessed as isosbestic point at 5 uM by UV-vis spectrophotometric analysis; assay type: ADME, nucleic-acid assay, Bos taurus; details: cattle
Outline: as §3

Quadruplex DNA [29] = assay: Binding affinity to human TA-core of telomeric sequence G-quadruplex DNA assessed as change in melting temperature at 1.5 uM in presence of Na+ by spectrophotometric analysis; assay type: nucleic-acid assay
Outline: as §2

[30] = Inhibition of telomerase (unknown origin) by TRAP assay; parameters: species or system Homo sapiens
Outline: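 TRAP with a TRAPeze kit, using positive-control cell lysate (250 cells per reaction). Extension 30 °C 1 h, then 35 PCR cycles. Products run on 12.5% PAGE, GelStar-stained and analyzed per kit.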

deltaTm [1]: -1 °C | Activity (Calf thymus DNA [2]): Not Active | deltaH (Quadruplex DNA [3]): -7.14 kcal/mol | Activity (Quadruplex DNA [4]): Active | Activity [5]: inactive | ΔTm (Quadruplex DNA [6]): 21 °C | deltaH (Quadruplex DNA [7]): -6.71 kcal/mol | Activity (Quadruplex DNA [8]): 55% | Activity (Quadruplex DNA [9]): Active | Activity (Calf thymus DNA [10]): 29% | Activity (DNA): Not Active | Activity (Calf thymus DNA [11]): 8 nm | Activity (Quadruplex DNA [12]): Active | Activity (Quadruplex DNA [13]): Active | Activity (Calf thymus DNA [14]): Not Active | -TdeltaS (Quadruplex DNA [15]): -1.56 kcal/mol | Activity (Calf thymus DNA [16]): Not Active | Selectivity ratio [17]: 900 | Activity [18]: Not Active | -TdeltaS (Quadruplex DNA [19]): -1.7 kcal/mol | Activity (Calf thymus DNA [20]): Not Active | Activity (Quadruplex DNA [21]): 510 nm | Activity (Calf thymus DNA [22]): Not Active | Activity (Quadruplex DNA [23]): 42% | Activity (Quadruplex DNA [24]): 13 nm | Activity (Calf thymus DNA [25]): 50% | Activity (Calf thymus DNA [26]): Not Active | Activity [27]: inactive | Activity (Calf thymus DNA [28]): 520 nm | ΔTm (Quadruplex DNA [29]): 14 °C | IC50 [30]: 240 nM
SMILES: O=C1CCCCCC(=O)NCCCN2CCN(CCCN3C(=O)c4ccc5c6ccc7c8c(ccc(c9ccc(c4c59)C3=O)c86)C(=O)N(CCCN3CCN(CCCN1)CC3)C7=O)CC2
